Positions count from the first letter of the chain named.
Columns and labels:
[1] = Clearance in rat at 0.5 mg/kg, iv administered as single bolus dose; assay type: ADME, organism-based; settings: in vivo
How it was run: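 Rat, single IV bolus of 0.5 mg/kg as a solution in 20% HPBCD; observed plasma clearance.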

[2] = target: T1, Muscarinic acetylcholine receptor M2 (Homo sapiens, UniProt P08172); test: Positive allosteric modulation of human muscarinic acetylcholine receptor M2 expressed in CHO cells assessed as increase in acetylcholine-induced cAMP accumulation up to 10 uM after 2 hrs by cAMP-Glo assay; assay type: cell-based
T1 sequence (P08172 whole entry): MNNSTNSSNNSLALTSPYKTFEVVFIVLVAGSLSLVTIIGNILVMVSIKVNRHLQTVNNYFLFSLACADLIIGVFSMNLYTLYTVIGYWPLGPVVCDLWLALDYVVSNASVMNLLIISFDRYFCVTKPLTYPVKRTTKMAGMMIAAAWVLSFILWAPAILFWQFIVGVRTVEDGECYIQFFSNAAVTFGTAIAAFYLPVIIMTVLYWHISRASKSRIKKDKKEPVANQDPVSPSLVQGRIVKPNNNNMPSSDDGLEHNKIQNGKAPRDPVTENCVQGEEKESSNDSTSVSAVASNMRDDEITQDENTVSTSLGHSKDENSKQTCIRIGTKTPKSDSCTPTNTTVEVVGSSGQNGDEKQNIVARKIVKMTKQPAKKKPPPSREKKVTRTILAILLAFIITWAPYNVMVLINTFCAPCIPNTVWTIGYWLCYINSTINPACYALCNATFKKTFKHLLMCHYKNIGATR
How it was run: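 Recombinant functional human M2–M5 assays, each run in agonist and PAM modes at concentrations up to 10 μM.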

[3] = target: T2, Muscarinic acetylcholine receptor M1 (Rattus norvegicus, UniProt P08482); test: Positive allosteric modulation of muscarinic acetylcholine receptor M1 in Sprague-Dawley rat brain hippocampal slices assessed as increase in carbachol-induced firing rate at CA1 pyramidal neurons after 10 mins by electrophysiology method
T2 sequence (P08482 whole entry): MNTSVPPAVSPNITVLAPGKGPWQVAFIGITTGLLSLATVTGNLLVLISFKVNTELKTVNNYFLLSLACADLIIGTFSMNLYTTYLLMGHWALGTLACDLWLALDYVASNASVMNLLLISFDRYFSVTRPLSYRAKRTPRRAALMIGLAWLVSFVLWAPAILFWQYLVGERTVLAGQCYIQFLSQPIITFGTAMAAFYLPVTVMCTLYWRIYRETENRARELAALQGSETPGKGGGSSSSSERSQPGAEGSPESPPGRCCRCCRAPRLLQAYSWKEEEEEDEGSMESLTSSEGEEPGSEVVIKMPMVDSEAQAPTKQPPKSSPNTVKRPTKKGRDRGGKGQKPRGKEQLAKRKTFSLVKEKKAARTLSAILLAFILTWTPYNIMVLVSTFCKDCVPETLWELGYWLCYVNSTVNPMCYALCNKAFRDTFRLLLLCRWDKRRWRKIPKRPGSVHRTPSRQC
How it was run: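 Rat hippocampal slices; spontaneous action potentials recorded from CA1 pyramidal neurons, read as spike rate. Agonist mode has no carbachol; PAM mode uses an EC20 level of carbachol. Top concentration tested was 3 μM.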

[4] = (§1) Agonist activity at muscarinic acetylcholine receptor M1 in Hartley guinea pig ileum longitudinal muscle myenteric plexus assessed as tissue contraction after 10 mins; settings: Cavia porcellus
Cavia porcellus = species on record: Cavia porcellus; test: as §1
[5] = target: T3, Muscarinic acetylcholine receptor M1 (Homo sapiens, UniProt P11229); test: Ratio of positive allosteric modulation of human muscarinic acetylcholine receptor M1 expressed in CHO cells assessed as increase in acetylcholine-induced beta-arrestin recruitment by measuring functional co-operativity with acetylcholine to Kb for human muscarinic acetylcholine receptor M1 expressed in CHO cells assessed as increase in beta-arrestin recruitment; assay type: ADME, cell-based
T3 sequence (P11229 whole entry): T2 sequence (P08482 whole entry) with V5A, S254T, S309P, K320R, G337A, V413I

Plasma = test: Unbound plasma concentration in scopolamine-induced memory impairment Wistar rat model at 0.32 mg/kg, sc measured after 1.25 hrs by LC-MS/MS analysis; assay type: ADME, organism-based; settings: in vivo
How it was run: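 Rats from a satellite group of the scopolamine (0.32 mg/kg) Morris water maze study, N = 2/dose. Dosed sc as a solution in 20% hydroxypropyl β-cyclodextrin. Compound concentrations measured in plasma only at T = 1.25 h.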

Rattus norvegicus [6] = test: Unbound Cmax in rat plasma at 1 mg/kg, po administered as single dose; assay type: ADME, organism-based; settings: in vivo
How it was run: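 Rats (3/sex/dose) dosed orally once, 1 or 5 mg/kg as a 0.5% methylcellulose suspension.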

Rattus norvegicus [7] = test: Unbound Cmax in rat plasma at 15 mg/kg, po administered as single dose; assay type: ADME, organism-based; settings: in vivo
Rattus norvegicus [8] = test: Unbound AUC (0 to 24 hrs) in rat plasma at 15 mg/kg, po administered as single dose; assay type: ADME, organism-based; settings: in vivo
Rattus norvegicus [9] = test: Cholinergic toxicity in rat at 1 to 5 mg/kg, po administered as single dose; assay type: organism-based; settings: in vivo
How it was run: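 Rat single oral dose escalation, 3/sex/dose. 1 and 5 mg/kg as a 0.5% methylcellulose suspension; 15 and 45 mg/kg as a nanosuspension (1.25% w/v hydroxypropyl cellulose SL, 0.05% docusate sodium in water).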

Canis familiaris [10] = test: Unbound Cmax in dog plasma at 5 mg/kg, po administered as single dose using spray dried dispersion formulation; assay type: ADME, organism-based, Canis lupus familiaris; settings: in vivo
Canis familiaris [11] = test: Cholinergic toxicity in dog assessed as circling behaviour at 5 mg/kg, po administered as single dose using spray dried dispersion formulation after 4.3 hrs; assay type: organism-based, Canis lupus familiaris; settings: in vivo
How it was run: (§2)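 Dog single oral dose escalation: 1/sex at 5 mg/kg for each formulation; 1 female at 15 mg/kg. Spray-dried dispersion: 23% drug loading with 0.5% methylcellulose and 100 mM citrate buffer. Clinical signs timed in approximate hours postdose; unbound plasma Cmax.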

Canis familiaris [12] = test: Cholinergic toxicity in dog assessed as increased activity at 15 mg/kg, po administered as single dose using spray dried dispersion formulation after 1 hr; assay type: organism-based, Canis lupus familiaris; settings: in vivo; how it was run: as §2
Canis familiaris [13] = test: Toxicity in dog assessed as vocalization at 15 mg/kg, po administered as single dose using spray dried dispersion formulation after 1 hr; assay type: organism-based, Canis lupus familiaris; settings: in vivo
Mus musculus = test: In vivo agonist activity at muscarinic acetylcholine receptor M1 in C57BL/6 mouse assessed as unbound brain concentration required to show 2 fold increase in IP1 accumulation in striatum at 1 to 10 mg/kg, sc measured after 2 hrs; assay type: organism-based
How it was run: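 Cb,u giving a 2-fold rise in striatal IP1 in C57BL/6 mice, estimated by interpolation of individual-mouse IP1 versus free brain exposure data.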

For `Cc1cc2c(cc1Cc1ccc(-c3cocn3)cc1)C(=O)N([C@H]1CCOC[C@@H]1O)C2`, the clearance [1] was 2.4 mL/min/kg, the Activity [2] was “Not Active” and the Activity [3] was “Dose-dependent effect”. The EC50 [4] was 92 nM, the Activity (Cavia porcellus) was “Dose-dependent effect” and the Ratio [5] was 100. For the same molecule, the “Cp(f)” value (Plasma) was 17 nM, the fCmax (Rattus norvegicus [6]) was 73 nM and the fCmax (Rattus norvegicus [7]) was 1507 nM. The fAUC (Rattus norvegicus [8]) was 20.609 µM·h, the Activity (Rattus norvegicus [9]) was “Non-Toxic” and the fCmax (Canis familiaris [10]) was 446 nM. For the same molecule, the Activity (Canis familiaris [11]) was “Toxic”, the Activity (Canis familiaris [12]) was “Toxic” and the Activity (Canis familiaris [13]) was “Toxic”. The “Drug uptake(free)” value (Mus musculus) was 22 nM.

Source: ChEMBL document CHEMBL4017487, “Design and Synthesis of γ- and δ-Lactam M1 Positive Allosteric Modulators (PAMs): Convulsion and Cholinergic Toxicity of an M1-Selective PAM with Weak Agonist Activity” (J Med Chem, 2017)
